This is an account of results in ChEMBL document CHEMBL1148825, “Beta- and gamma-di- and tripeptides as potential substrates for the oligopeptide transporter hPepT1” (J Med Chem, 2007).

A short description of data set [1]: Apparent permeability from apical to basolateral side of human Caco-2 cells in presence of 5 mM GlySar. Format: ADME, cell-based. Conditions: Caco-2, with GlySar 5 mM. On the technique in general: Caco-2 monolayers are a common model of the intestinal barrier.
Data set [2] in a line: Apparent permeability from apical to basolateral side of human Caco-2 cells. Type of data set: ADME, cell-based. The method, boiled down:
(§1)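 Caco-2 monolayers (passage 94-100) on polycarbonate inserts, differentiated 24 ± 1 days. Transport in HBSS with pH gradient: apical pH 6.0 (10 mM MES), basolateral pH 7.4 (25 mM HEPES), 0.5% DMSO final. Samples taken at intervals, replaced with HBSS + 0.5% DMSO. Papp = dQ/dt × 1/(A × c0), from steady-state flux; n = 3-4.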

Data set [3] in a line: Apparent permeability from apical to basolateral side of human Caco-2 cells at pH 7.4 after 180 mins. The settings on record: Caco-2, pH 7.4. Format: ADME, cell-based. The essentials:
(§2)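 Caco-2 monolayers (passage 94-100, differentiated 24 ± 1 days on inserts). Transport in HBSS at pH 7.4 on both sides, 0.5% DMSO final, over 180 min. Run with and without P-gp inhibitor GF120918 at 2 µM. Samples taken at intervals. Papp from steady-state flux divided by filter area and initial donor concentration.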

Data set [4] is described as follows: Apparent permeability from basolateral to apical side of human Caco-2 cells. Type of data set: ADME, cell-based. The method, boiled down: as §1
Data set [5] is described as follows: Apparent permeability from basolateral to apical side of human Caco-2 cells at pH 7.4 after 180 mins. Type of data set: ADME, cell-based. Conditions: Caco-2, pH 7.4. The essentials:
as §2

In data set [6] the target is T1, Solute carrier family 15 member 1 (Homo sapiens) (UniProt P46059).
T1 sequence (whole entry): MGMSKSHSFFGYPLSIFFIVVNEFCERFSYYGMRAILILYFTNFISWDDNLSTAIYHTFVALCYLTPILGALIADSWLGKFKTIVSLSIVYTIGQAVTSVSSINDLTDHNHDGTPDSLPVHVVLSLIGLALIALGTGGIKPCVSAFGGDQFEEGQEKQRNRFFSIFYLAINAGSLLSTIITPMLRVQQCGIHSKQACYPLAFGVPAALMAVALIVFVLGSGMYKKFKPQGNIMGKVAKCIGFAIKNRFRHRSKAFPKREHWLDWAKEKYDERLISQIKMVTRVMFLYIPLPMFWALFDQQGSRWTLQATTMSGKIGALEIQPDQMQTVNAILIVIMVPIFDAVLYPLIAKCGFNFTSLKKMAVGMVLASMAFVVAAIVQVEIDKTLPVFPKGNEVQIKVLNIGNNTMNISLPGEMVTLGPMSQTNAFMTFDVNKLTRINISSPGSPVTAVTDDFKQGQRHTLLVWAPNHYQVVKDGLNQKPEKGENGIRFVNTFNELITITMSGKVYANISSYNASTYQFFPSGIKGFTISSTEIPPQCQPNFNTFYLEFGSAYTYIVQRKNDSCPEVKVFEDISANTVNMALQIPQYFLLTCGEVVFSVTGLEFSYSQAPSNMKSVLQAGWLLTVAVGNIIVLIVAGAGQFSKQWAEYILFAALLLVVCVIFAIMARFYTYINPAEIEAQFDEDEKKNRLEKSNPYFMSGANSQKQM
Put plainly: Inhibition of [3H]GlySar uptake at human PepT1 in Caco-2 cells. Type of data set: cell-based. The essentials:
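Uptake into differentiated Caco-2 monolayers under apical pH 6.0/basolateral pH 7.4 HBSS. 5 min incubation with 1 µCi/mL [3H]GlySar (250 nM), with or without 4 mM test compound in the apical donor chamber. Stopped by removing solution and three ice-cold HBSS washes. Monolayer radioactivity counted relative to control; SD, n = 3, significance at p < 0.05.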

Data set [7] in a line: Apparent permeability across human Caco-2 cells. Type of data set: ADME, cell-based. The method, boiled down:
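Caco-2 monolayers (passage 94-100) on 0.4 µm polycarbonate inserts, seeded 4.4 × 10^5 cells per cm2, differentiated 24 ± 1 days. Transport in HBSS with 0.5% DMSO, apical pH 6.0 (10 mM MES), basolateral pH 7.4 (25 mM HEPES); P-gp runs at pH 7.4. Both directions sampled over time. Papp = dQ/dt × 1/(A × c0); n = 3-4.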

The source made the active and inactive calls. The rule behind the calls is not given here. Square brackets hold non-standard residues; d marks the D form. Peptide text beside a SMILES is read from it. Sar = CNCC(=O)O

As a reminder, the Papp A→B is how fast a substance crosses the layer from the apical side. In general, Papp B→A refers to the apparent permeability from the basolateral to the apical side of a cell layer. Usually Papp stands for a coefficient for how fast a substance crosses the barrier.

As for `CCC[C@@H](C[C@H](C)NC(=O)[C@H](C)C[C@@H](NC(=O)[C@@H](Cc1ccccc1)C[C@@H](C)N)C(C)C)C(=O)O`, the Papp A→B in data set [1] was 0.028 ×10⁻⁶ cm/s; in data set [2] it was 0.033 ×10⁻⁶ cm/s. The Papp A→B at 3 h in data set [3] was determined as 0.021 ×10⁻⁶ cm/s. In addition, the Papp B→A in data set [4] was found to be 0.097 ×10⁻⁶ cm/s. Also, in data set [5], the Papp B→A at 3 h turned out to be 0.115 ×10⁻⁶ cm/s. The outcome in data set [6] was Active.
Turning to `CC(C)C[C@H](CCNC(=O)[C@H](C)CCNC(=O)[C@@H](CCN)C(C)C)C(=O)O`, the results for the Papp A→B in data set [1] and in data set [2] were 0.026 ×10⁻⁶ cm/s and 0.034 ×10⁻⁶ cm/s, respectively. Also, the Papp B→A in data set [4] came to 0.094 ×10⁻⁶ cm/s. Further, the result in data set [6] was inactive.
On to `NCCCC[C@@H](CC(=O)N[C@H](CC(=O)O)Cc1ccccc1)NC(=O)C[C@@H](N)CO`, for which the Papp A→B stood at 0.031 ×10⁻⁶ cm/s in data set [1] and 0.037 ×10⁻⁶ cm/s in data set [2]. Besides, the apparent permeability from basolateral to apical (Papp B→A) in data set [4] is 0.071 ×10⁻⁶ cm/s. For the same compound, the result in data set [6] was Active.
For the compound `CC(C)C[C@@H](CC(=O)O)NC(=O)[C@@H](C)CN`, the values for the Papp A→B in data set [1] and in data set [2] were 0.055 ×10⁻⁶ cm/s and 0.095 ×10⁻⁶ cm/s, respectively. For the same compound, the Papp B→A in data set [4] was determined as 0.084 ×10⁻⁶ cm/s. Also, the result in data set [6] was Active.
As to `C[C@H](N)CC(=O)N[C@@H](CCCCN)CC(=O)O`, in data set [2], the Papp A→B worked out at 0.037 ×10⁻⁶ cm/s. Besides, the Papp A→B at 3 h in data set [3] was found to be 0.044 ×10⁻⁶ cm/s. Moreover, the Papp B→A in data set [4] was 0.078 ×10⁻⁶ cm/s. Besides, the basolateral-to-apical permeability (Papp B→A) at 3 h in data set [5] worked out at 0.051 ×10⁻⁶ cm/s. Further, in data set [6], the outcome was Active.
On to `C[C@H](N)CC(=O)N[C@@H](CCCCN)CC(=O)N[C@H](CC(=O)O)Cc1ccccc1`, for which the Papp A→B in data set [1] amounted to 0.039 ×10⁻⁶ cm/s; in data set [2], 0.049 ×10⁻⁶ cm/s. The Papp B→A in data set [4] came out at 0.061 ×10⁻⁶ cm/s. The outcome in data set [6] was Active.
For `CC(C)C[C@@H](CNC(=O)[C@@H](C)CNC(=O)[C@H](CN)C(C)C)C(=O)O`, in that order: 0.023 ×10⁻⁶ cm/s, 0.024 ×10⁻⁶ cm/s, 0.071 ×10⁻⁶ cm/s and “Active”.
On to `CN(CC(=O)O)C(=O)CN` [GLYCYLSARCOSINE] (H-Gly-[Sar]-OH), for which the Papp in data set [7] was 11 ×10⁻⁶ cm/s.
Consider `NCCCC[C@H](N)CC(=O)N[C@H](CC(=O)O)Cc1ccccc1`, for which the Papp A→B in data set [1] stood at 0.045 ×10⁻⁶ cm/s; in data set [2], 0.072 ×10⁻⁶ cm/s. Further, the Papp B→A in data set [4] was 0.075 ×10⁻⁶ cm/s. Besides, the outcome in data set [6] was Active.
For `C[C@@H](CC(=O)O)NC(=O)C[C@H](C)NC(=O)C[C@@H](N)CO`, the Papp A→B in data set [1] worked out at 0.043 ×10⁻⁶ cm/s; in data set [2], 0.044 ×10⁻⁶ cm/s. Besides, the result in data set [6] was inactive.
Turning to `CC(C)C[C@@H](CC(=O)O)NC(=O)C[C@H](C)N`, the Papp A→B in data set [1] worked out at 0.291 ×10⁻⁶ cm/s; in data set [2], 0.613 ×10⁻⁶ cm/s. For the same compound, in data set [4], the Papp B→A was 0.129 ×10⁻⁶ cm/s. In data set [6], the outcome was Active.
Consider `CC(C)[C@H](N)CC(=S)N[C@@H](C)CC(=O)O`, for which the values for the Papp A→B in data set [1] and in data set [2] were 0.393 ×10⁻⁶ cm/s and 0.754 ×10⁻⁶ cm/s, respectively. In addition, the Papp B→A in data set [4] was found to be 0.124 ×10⁻⁶ cm/s. The result in data set [6] was Active.
